{"source": "ChEMBL document CHEMBL3612039", "about": "“Design, synthesis and evaluation of novel polypharmacological antichlamydial agents” (Eur J Med Chem, 2015)", "key": {"[1]": {"test_system": "Yersinia pseudotuberculosis", "assay": "Inhibition of phosphatase activity of secreted YopH in Yersinia pseudotuberculosis at 12 to 100 uM by orthogonal assay", "method_in_brief": "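Orthogonal test of T3S inhibition in bacterial cultures that reads the phosphatase activity of secreted YopH effector protein. Compound used in two-fold dilutions from 100 to 12,5 at 1% final DMSO. Result given as percent inhibition relative to 1% DMSO-treated controls.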"}, "Chlamydia trachomatis [2]": {"test_system": "Chlamydia trachomatis", "assay": "Antichlamydial activity against Chlamydia trachomatis L2 serovar VR-902B infected in human HeLa cells assessed as growth inhibition at 50 uM after 24 to 48 hrs by microscopic analysis in presence of iron sulfate", "format": "functional, organism-based"}, "[3]": {"test_system": "Yersinia pseudotuberculosis", "assay": "Inhibition of type 3 secretion system in Yersinia pseudotuberculosis at 100 uM by yopE luciferase reporter gene assay", "method_in_brief": "(§1)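 T3S inhibition in bacterial cultures measured with a yopE luciferase reporter gene. Compound used in two-fold dilutions from 100 to 12,5 at 1% final DMSO. Result given as percent inhibition relative to 1% DMSO-treated controls.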"}, "Chlamydia pneumoniae": {"test_system": "Chlamydia pneumoniae", "assay": "Antichlamydial activity against Chlamydia pneumoniae T45 infected in human HeLa cells assessed as growth inhibition at 50 uM after 24 to 48 hrs by microscopic analysis", "format": "functional"}, "[4]": {"assay": "Cytotoxicity against human HeLa cells assessed as cell viability at 50 uM after 48 hrs by resazurin based fluorescence assay", "conditions": "read-out: Activity"}, "Chlamydia trachomatis [5]": {"test_system": "Chlamydia trachomatis", "assay": "Antichlamydial activity against Chlamydia trachomatis L2 serovar VR-902B infected in human HeLa cells assessed as growth inhibition at 50 uM after 24 to 48 hrs by microscopic analysis", "format": "functional"}, "[6]": {"test_system": "Yersinia pseudotuberculosis", "assay": "Antimicrobial activity against Yersinia pseudotuberculosis after 20 hrs", "format": "functional", "method_in_brief": "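Overnight culture diluted into Mueller Hinton broth containing compound at 100, 50, 25 or 12, incubated 37 °C for 20 h; bacterial growth scored by visual inspection to give minimum inhibitory concentration.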"}, "[7]": {"test_system": "Yersinia pseudotuberculosis", "assay": "Inhibition of type 3 secretion system in Yersinia pseudotuberculosis by yopE luciferase reporter gene assay", "method_in_brief": "as §1"}, "[8]": {"assay": "Aqueous solubility of the compound", "format": "physicochemical", "conditions": "buffer"}}, "note": "The source made the active and inactive calls. No cut-off for these calls is given here.", "data": [{"smiles": "Cc1cc(NS(=O)(=O)c2ccc(NC(=O)c3sc4cc(Cl)ccc4c3Cl)cc2)no1", "values": [{"measurement": "inhibition", "setting": "[1]", "value": "inactive"}, {"measurement": "growth inhibition (GI)", "setting": "Chlamydia trachomatis [2]", "value": "Active"}, {"measurement": "inhibition", "setting": "[3]", "value": "inactive"}]}, {"smiles": "Cc1cc(NS(=O)(=O)c2ccc(NC(=O)NCc3ccccc3O)cc2)no1", "values": [{"measurement": "inhibition", "setting": "Chlamydia pneumoniae", "value": "inactive"}, {"measurement": "viability at 48 h, 50 µM", "setting": "[4]", "value": "> 70", "unit": "%"}, {"measurement": "inhibition", "setting": "Chlamydia trachomatis [5]", "value": "inactive"}, {"measurement": "MIC", "setting": "[6]", "value": "> 100", "unit": "µM"}]}, {"smiles": "Cc1cc(NS(=O)(=O)c2ccc(NC(=O)Nc3ccc(O)cc3)cc2)no1", "values": [{"measurement": "inhibition", "setting": "Chlamydia pneumoniae", "value": "inactive"}, {"measurement": "viability at 48 h, 50 µM", "setting": "[4]", "value": "> 70", "unit": "%"}, {"measurement": "inhibition at 50 µM", "setting": "Chlamydia trachomatis [5]", "value": 9.6, "unit": "%"}, {"measurement": "MIC", "setting": "[6]", "value": "> 100", "unit": "µM"}]}, {"smiles": "Cc1cc(NS(=O)(=O)c2ccc(C(=O)N/N=C/c3ccc(O)cc3O)cc2)no1", "values": [{"measurement": "inhibition", "setting": "Chlamydia pneumoniae", "value": "inactive"}, {"measurement": "viability at 48 h, 50 µM", "setting": "[4]", "value": "> 70", "unit": "%"}, {"measurement": "inhibition at 50 µM", "setting": "Chlamydia trachomatis [5]", "value": 47.4, "unit": "%"}, {"measurement": "inhibition", "setting": "[7]", "value": "Dose-dependent effect"}, {"measurement": "MIC", "setting": "[6]", "value": "> 100", "unit": "µM"}]}, {"smiles": "CCN(CC)c1ccc(/C=N/NC(=O)c2ccc(/C=C/C(=O)Nc3ccc(S(=O)(=O)Nc4cc(C)on4)cc3)cc2)c(O)c1", "values": [{"measurement": "inhibition at 50 µM", "setting": "Chlamydia pneumoniae", "value": 22.4, "unit": "%"}, {"measurement": "inhibition at 50 µM", "setting": "Chlamydia trachomatis [5]", "value": 28, "unit": "%"}, {"measurement": "inhibition", "setting": "[7]", "value": "Dose-dependent effect"}, {"measurement": "MIC", "setting": "[6]", "value": "> 100", "unit": "µM"}, {"measurement": "solubility", "setting": "[8]", "value": "Insoluble"}]}, {"smiles": "Cc1cc(NS(=O)(=O)c2ccc(NC(=O)/C=C/c3ccc(C(=O)N/N=C/c4cc(Cl)cc(Cl)c4O)cc3)cc2)no1", "values": [{"measurement": "inhibition", "setting": "Chlamydia pneumoniae", "value": "inactive"}, {"measurement": "viability at 48 h, 50 µM", "setting": "[4]", "value": "> 70", "unit": "%"}, {"measurement": "inhibition at 50 µM", "setting": "Chlamydia trachomatis [5]", "value": 14.6, "unit": "%"}, {"measurement": "inhibition", "setting": "[7]", "value": "Dose-dependent effect"}, {"measurement": "MIC", "setting": "[6]", "value": "> 100", "unit": "µM"}]}, {"smiles": "Cc1cc(NS(=O)(=O)c2ccc(NC(S)=NCc3ccccc3)cc2)no1", "values": [{"measurement": "inhibition", "setting": "Chlamydia pneumoniae", "value": "inactive"}, {"measurement": "viability at 48 h, 50 µM", "setting": "[4]", "value": "> 70", "unit": "%"}, {"measurement": "inhibition at 50 µM", "setting": "Chlamydia trachomatis [5]", "value": 26.9, "unit": "%"}, {"measurement": "MIC", "setting": "[6]", "value": "> 100", "unit": "µM"}]}, {"smiles": "Cc1cc(NS(=O)(=O)c2ccc(C(=O)N/N=C/c3cc(Cl)cc(Cl)c3O)cc2)no1", "values": [{"measurement": "inhibition", "setting": "Chlamydia pneumoniae", "value": "inactive"}, {"measurement": "viability at 48 h, 50 µM", "setting": "[4]", "value": "> 70", "unit": "%"}, {"measurement": "inhibition at 50 µM", "setting": "Chlamydia trachomatis [5]", "value": 24.2, "unit": "%"}, {"measurement": "inhibition", "setting": "[7]", "value": "Dose-dependent effect"}, {"measurement": "MIC", "setting": "[6]", "value": "> 100", "unit": "µM"}]}, {"smiles": "CCN(CC)c1ccc(/C=N/NC(=O)c2ccc(S(=O)(=O)Nc3cc(C)on3)cc2)c(O)c1", "values": [{"measurement": "growth inhibition (GI)", "setting": "Chlamydia trachomatis [2]", "value": "inactive"}, {"measurement": "inhibition at 50 µM", "setting": "Chlamydia pneumoniae", "value": 100, "unit": "%"}, {"measurement": "viability at 48 h, 50 µM", "setting": "[4]", "value": "> 70", "unit": "%"}, {"measurement": "inhibition at 50 µM", "setting": "Chlamydia trachomatis [5]", "value": 83, "unit": "%"}, {"measurement": "inhibition", "setting": "[7]", "value": "Dose-dependent effect"}, {"measurement": "MIC", "setting": "[6]", "value": "> 100", "unit": "µM"}]}, {"smiles": "Cc1cc(NS(=O)(=O)c2ccc(NC(=O)NC3CCCCC3)cc2)no1", "values": [{"measurement": "inhibition", "setting": "Chlamydia pneumoniae", "value": "inactive"}, {"measurement": "viability at 48 h, 50 µM", "setting": "[4]", "value": "> 70", "unit": "%"}, {"measurement": "inhibition at 50 µM", "setting": "Chlamydia trachomatis [5]", "value": 14.8, "unit": "%"}, {"measurement": "MIC", "setting": "[6]", "value": "> 100", "unit": "µM"}]}, {"smiles": "Cc1cc(NS(=O)(=O)c2ccc(NC(=S)Nc3ccc(O)cc3)cc2)no1", "values": [{"measurement": "inhibition at 50 µM", "setting": "Chlamydia pneumoniae", "value": 60.8, "unit": "%"}, {"measurement": "viability at 48 h, 50 µM", "setting": "[4]", "value": "> 70", "unit": "%"}, {"measurement": "inhibition", "setting": "Chlamydia trachomatis [5]", "value": "inactive"}, {"measurement": "MIC", "setting": "[6]", "value": "> 100", "unit": "µM"}]}, {"smiles": "Cc1cc(NS(=O)(=O)c2ccc(NC(=O)/C=C/c3ccc(C(=O)N/N=C/c4cccc(F)c4O)cc3)cc2)no1", "values": [{"measurement": "inhibition", "setting": "Chlamydia pneumoniae", "value": "inactive"}, {"measurement": "viability at 48 h, 50 µM", "setting": "[4]", "value": "> 70", "unit": "%"}, {"measurement": "inhibition at 50 µM", "setting": "Chlamydia trachomatis [5]", "value": 33.4, "unit": "%"}, {"measurement": "inhibition", "setting": "[7]", "value": "Dose-dependent effect"}, {"measurement": "MIC", "setting": "[6]", "value": "> 100", "unit": "µM"}]}, {"smiles": "Cc1cc(NS(=O)(=O)c2ccc(NC(=S)NCc3ccccc3O)cc2)no1", "values": [{"measurement": "inhibition", "setting": "Chlamydia pneumoniae", "value": "inactive"}, {"measurement": "viability at 48 h, 50 µM", "setting": "[4]", "value": "> 70", "unit": "%"}, {"measurement": "inhibition", "setting": "Chlamydia trachomatis [5]", "value": "inactive"}, {"measurement": "MIC", "setting": "[6]", "value": "> 100", "unit": "µM"}]}, {"smiles": "Cc1cc(NS(=O)(=O)c2ccc(NC(=O)NCc3ccccc3)cc2)no1", "values": [{"measurement": "inhibition", "setting": "Chlamydia pneumoniae", "value": "inactive"}, {"measurement": "viability at 48 h, 50 µM", "setting": "[4]", "value": "> 70", "unit": "%"}, {"measurement": "inhibition at 50 µM", "setting": "Chlamydia trachomatis [5]", "value": 18.5, "unit": "%"}, {"measurement": "MIC", "setting": "[6]", "value": "> 100", "unit": "µM"}]}, {"smiles": "Cc1cc(NS(=O)(=O)c2ccc(NC(=S)NC3CCCCC3)cc2)no1", "values": [{"measurement": "inhibition", "setting": "Chlamydia pneumoniae", "value": "inactive"}, {"measurement": "viability at 48 h, 50 µM", "setting": "[4]", "value": "> 70", "unit": "%"}, {"measurement": "inhibition at 50 µM", "setting": "Chlamydia trachomatis [5]", "value": 26.9, "unit": "%"}, {"measurement": "MIC", "setting": "[6]", "value": "> 100", "unit": "µM"}]}, {"smiles": "Cc1cc(NS(=O)(=O)c2ccc(C(=O)N/N=C/c3cc(Br)cc(Br)c3O)cc2)no1", "values": [{"measurement": "growth inhibition (GI)", "setting": "Chlamydia trachomatis [2]", "value": "inactive"}, {"measurement": "inhibition at 50 µM", "setting": "Chlamydia pneumoniae", "value": 99.4, "unit": "%"}, {"measurement": "viability at 48 h, 50 µM", "setting": "[4]", "value": "> 70", "unit": "%"}, {"measurement": "inhibition", "setting": "[3]", "value": "Active"}, {"measurement": "inhibition at 50 µM", "setting": "Chlamydia trachomatis [5]", "value": 65.2, "unit": "%"}, {"measurement": "inhibition", "setting": "[7]", "value": "Dose-dependent effect"}, {"measurement": "MIC", "setting": "[6]", "value": "> 100", "unit": "µM"}]}, {"smiles": "Cc1cc(NS(=O)(=O)c2ccc(NC(=O)/C=C/c3ccc(C(=O)N/N=C/c4cc(Br)ccc4O)cc3)cc2)no1", "values": [{"measurement": "inhibition", "setting": "Chlamydia pneumoniae", "value": "inactive"}, {"measurement": "viability at 48 h, 50 µM", "setting": "[4]", "value": "> 70", "unit": "%"}, {"measurement": "inhibition at 50 µM", "setting": "Chlamydia trachomatis [5]", "value": 21.5, "unit": "%"}, {"measurement": "inhibition", "setting": "[7]", "value": "Dose-dependent effect"}, {"measurement": "MIC", "setting": "[6]", "value": "> 100", "unit": "µM"}]}]}
